Test results reported in ChEMBL document CHEMBL5329156, “Discovery and development of novel substituted monohydrazides as potent antifungal agents” (RSC Med Chem, 2023).

Legend:
Candida albicans [1] = assay: Antifungal activity against itraconazole/fluconazole resistant Candida albicans ATCC 90819 assessed as fungal growth inhibition by double dilution method; type: functional
Procedure, shortened: (§1)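 Broth microdilution after CLSI M27-A3/M38-A2 with minor modifications. A single colony was grown overnight in YPD at 35 °C with shaking at 200 rpm. Cells were mixed 1:1 with compound (final 0.06-31.3 µg/mL, from DMSO stocks) and incubated 48 h at 35 °C.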

J774.A1 = assay: Cytotoxicity against J774A.1 cells assessed as reduction in cell viability at 31.3 microg/ml; type: toxicity, cell-based; conditions: mouse, dose 31.3 µg/ml
Procedure, shortened: (§2)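 Cells in DMEM with 10% FBS and 1% Pen/Strep, seeded at 10,000 cells/well and held overnight at 37 °C, 5% CO2. Compounds added at final 31.3-0.12 µg/mL (0.05% DMSO vehicle) for 24 h. Resazurin then added for 6 h; fluorescence read at ex 560/em 590. Triton X-100 1% as positive control; values normalized to vehicle. Run in quadruplicate.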

[Candida] auris [2] = Antifungal activity against Candida auris AR Bank # 386 assessed as fungal growth inhibition by double dilution method; type: functional; conditions: Candidozyma auris
Procedure, shortened: (§3)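 Broth microdilution after CLSI M27-A3/M38-A2 with minor changes. Single colony grown overnight in YPD at 35 °C, 200 rpm. Compound final range 0.06-31.3 µg/mL; incubated 48 h at 35 °C.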

Candida albicans [3] = assay: Antifungal activity against itraconazole/fluconazole resistant Candida albicans ATCC MYA-1237 assessed as fungal growth inhibition by double dilution method; type: functional; procedure, shortened: as §1
Candida duobushaemulonii [4] = assay: Antifungal activity against Candida duobushaemulonii AR Bank # 391 assessed as fungal growth inhibition by double dilution method; type: functional; conditions: Candidozyma duobushaemuli; procedure, shortened: as §3
[Candida] auris [5] = Antifungal activity against Candida auris AR Bank # 387 assessed as fungal growth inhibition by double dilution method; type: functional; conditions: Candidozyma auris; procedure, shortened: as §3
Aspergillus fumigatus [6] = assay: Antifungal activity against Aspergillus fumigatus NRRL 163 assessed as fungal growth inhibition by double dilution method; type: functional
[Candida] auris [7] = Antifungal activity against Candida auris AR Bank # 383 assessed as fungal growth inhibition by double dilution method; type: functional; conditions: Candidozyma auris; procedure, shortened: as §3
HEK293 = assay: Cytotoxicity against human HEK-293 cells assessed as reduction in cell viability at 31.3 microg/ml; type: toxicity, cell-based; conditions: dose 31.3 µg/ml; procedure, shortened: as §2
Candida albicans [8] = assay: Antifungal activity against Candida albicans ATCC 10231 assessed as fungal growth inhibition by double dilution method; type: functional; procedure, shortened: as §3
Aspergillus fumigatus [9] = assay: Antifungal activity against Aspergillus fumigatus NRRL 6113 assessed as fungal growth inhibition by double dilution method; type: functional
[Candida] auris [10] = Antifungal activity against Candida auris AR Bank # 0384 assessed as fungal growth inhibition by double dilution method; type: functional; conditions: Candidozyma auris; procedure, shortened: as §3
[Candida] auris [11] = Antifungal activity against Candida auris AR Bank # 0390 assessed as fungal growth inhibition by double dilution method; type: functional; conditions: Candidozyma auris; procedure, shortened: as §3
Pichia kudriavzevii [12] = assay: Antifungal activity against Pichia kudriavzevii AR Bank # 397 assessed as fungal growth inhibition by double dilution method; type: functional; procedure, shortened: as §3
[Candida] auris [13] = Antifungal activity against Candida auris AR Bank # 384 assessed as fungal growth inhibition by double dilution method; type: functional; conditions: Candidozyma auris; procedure, shortened: as §3
[Candida] auris [14] = Antifungal activity against Candida auris AR Bank # 389 assessed as fungal growth inhibition by double dilution method; type: functional; conditions: Candidozyma auris; procedure, shortened: as §3
[Candida] auris [15] = Antifungal activity against Candida auris AR Bank # 381 assessed as fungal growth inhibition by double dilution method; type: functional; conditions: Candidozyma auris; procedure, shortened: as §3
Candida duobushaemulonii [16] = assay: Antifungal activity against Candida duobushaemulonii AR Bank # 392 assessed as fungal growth inhibition by double dilution method; type: functional; conditions: Candidozyma duobushaemuli; procedure, shortened: as §3
HepG2 = assay: Cytotoxicity against human HepG2 cells assessed as reduction in cell viability upto 31.3 microg/ml; type: toxicity, cell-based; conditions: dose < 31.3 µg/ml; procedure, shortened: as §2
Cryptococcus neoformans = assay: Antifungal activity against Cryptococcus neoformans ATCC MYA-895 assessed as fungal growth inhibition by double dilution method; type: functional; procedure, shortened: as §3
Aspergillus nidulans = assay: Antifungal activity against Aspergillus nidulans ATCC 38163 assessed as fungal growth inhibition by double dilution method; type: functional
Nakaseomyces glabratus [17] = assay: Antifungal activity against Candida glabrata ATCC 2001 assessed as fungal growth inhibition by double dilution method; type: functional; procedure, shortened: as §3
[Candida] auris [18] = Antifungal activity against Candida auris AR Bank # 388 assessed as fungal growth inhibition by double dilution method; type: functional; conditions: Candidozyma auris; procedure, shortened: as §3
[Candida] auris [19] = Antifungal activity against Candida auris AR Bank # 390 assessed as fungal growth inhibition by double dilution method; type: functional; conditions: Candidozyma auris; procedure, shortened: as §3
Nakaseomyces glabratus [20] = assay: Antifungal activity against Candida glabrata ATCC 22019 assessed as fungal growth inhibition by double dilution method; type: functional; procedure, shortened: as §3
Candida albicans [21] = assay: Antifungal activity against itraconazole/fluconazole susceptible Candida albicans ATCC MYA-2876 assessed as fungal growth inhibition by double dilution method; type: functional; procedure, shortened: as §1
Candida albicans [22] = assay: Antifungal activity against Candida albicans ATCC 64124 assessed as fungal growth inhibition by double dilution method; type: functional; procedure, shortened: as §1
Clavispora lusitaniae = assay: Antifungal activity against Clavispora lusitaniae AR Bank # 398 assessed as fungal growth inhibition by double dilution method; type: functional; procedure, shortened: as §3
Candida albicans [23] = assay: Antifungal activity against itraconazole/fluconazole resistant Candida albicans ATCC MYA-1003 assessed as fungal growth inhibition by double dilution method; type: functional; procedure, shortened: as §1
Saccharomyces cerevisiae [24] = assay: Antifungal activity against Saccharomyces cerevisiae AR Bank # 399 assessed as fungal growth inhibition by double dilution method; type: functional; procedure, shortened: as §3
[Candida] haemuloni [25] = Antifungal activity against Candida haemulonii AR Bank # 395 assessed as fungal growth inhibition by double dilution method; type: functional; conditions: Candidozyma haemuli; procedure, shortened: as §3
[Candida] haemuloni [26] = Antifungal activity against Candida haemulonii AR Bank # 393 assessed as fungal growth inhibition by double dilution method; type: functional; conditions: Candidozyma haemuli; procedure, shortened: as §3
Candida duobushaemulonii [27] = assay: Antifungal activity against Candida duobushaemulonii AR Bank # 394 assessed as fungal growth inhibition by double dilution method; type: functional; conditions: Candidozyma duobushaemuli; procedure, shortened: as §3
Kodamaea ohmeri = assay: Antifungal activity against Kodamaea ohmeri AR Bank # 396 assessed as fungal growth inhibition by double dilution method; type: functional; procedure, shortened: as §3
[Candida] auris [28] = Antifungal activity against Candida auris AR Bank # 382 assessed as fungal growth inhibition by double dilution method; type: functional; conditions: Candidozyma auris; procedure, shortened: as §3
Pichia kudriavzevii [29] = assay: Antifungal activity against Pichia kudriavzevii ATCC 6258 assessed as fungal growth inhibition by double dilution method; type: functional; procedure, shortened: as §3
Candida albicans [30] = assay: Antifungal activity against itraconazole/fluconazole susceptible Candida albicans ATCC MYA-2310 assessed as fungal growth inhibition by double dilution method; type: functional; procedure, shortened: as §1
Aspergillus fumigatus [31] = assay: Antifungal activity against Aspergillus fumigatus NRRL 5109 assessed as fungal growth inhibition by double dilution method; type: functional
[Candida] auris [32] = Antifungal activity against Candida auris AR Bank # 385 assessed as fungal growth inhibition by double dilution method; type: functional; conditions: Candidozyma auris; procedure, shortened: as §3
Aspergillus flavus = assay: Antifungal activity against Aspergillus flavus ATCC MYA-3631 assessed as fungal growth inhibition by double dilution method; type: functional
Aspergillus terreus = assay: Antifungal activity against Aspergillus terreus ATCC MYA-3633 assessed as fungal growth inhibition by double dilution method; type: functional
Saccharomyces cerevisiae [33] = assay: Antifungal activity against Saccharomyces cerevisiae AR Bank # 400 assessed as fungal growth inhibition by double dilution method; type: functional; procedure, shortened: as §3

COc1ccc(NNC(=O)c2cnccn2)cc1
0.49 µg/mL: MIC ([Candida] auris [2]) | MIC (Candida duobushaemulonii [4]) | MIC (Candida albicans [8]) | MIC ([Candida] auris [10]) | MIC ([Candida] auris [11]) | MIC (Pichia kudriavzevii [12]) | MIC (Candida duobushaemulonii [16]) | MIC ([Candida] haemuloni [25]) | MIC (Candida duobushaemulonii [27])
0.98 µg/mL: MIC (Candida albicans [1]) | MIC (Candida albicans [3]) | MIC ([Candida] auris [7]) | MIC ([Candida] auris [13]) | MIC ([Candida] auris [14]) | MIC (Cryptococcus neoformans) | MIC (Aspergillus nidulans) | MIC (Nakaseomyces glabratus [17]) | MIC ([Candida] auris [18]) | MIC ([Candida] auris [19]) | MIC (Candida albicans [22]) | MIC (Clavispora lusitaniae) | MIC (Saccharomyces cerevisiae [24]) | MIC (Kodamaea ohmeri) | MIC ([Candida] auris [28]) | MIC (Pichia kudriavzevii [29]) | MIC ([Candida] auris [32]) | MIC (Saccharomyces cerevisiae [33])
0.24 µg/mL: MIC ([Candida] haemuloni [26])
1.95 µg/mL: MIC ([Candida] auris [5]) | MIC ([Candida] auris [15]) | MIC (Candida albicans [21]) | MIC (Candida albicans [23]) | MIC (Candida albicans [30])
31.3 µg/mL: MIC (Aspergillus fumigatus [6]) | MIC (Aspergillus fumigatus [9]) | MIC (Aspergillus fumigatus [31])
3.9 µg/mL: MIC (Nakaseomyces glabratus [20])
Non-Toxic: Activity (J774.A1) | Activity (HEK293) | Activity (HepG2)
> 31.3 µg/mL: MIC (Aspergillus flavus) | MIC (Aspergillus terreus)
